Source: ChEMBL document CHEMBL1667863, “Amino-benzosuberone: a novel warhead for selective inhibition of human aminopeptidase-N/CD13” (Bioorg Med Chem, 2011)
Where a name gives a salt, the structure may show the parent alone. The source made the active and inactive calls. No cut-off for these calls is given here.

Key:
[1] = biological target: T1, Leukotriene A-4 hydrolase (Homo sapiens, UniProt P09960); test: Inhibition of aminopeptidase activity of human leukotriene A4 hydrolase by Dixon plot analysis
T1 sequence (P09960 whole entry): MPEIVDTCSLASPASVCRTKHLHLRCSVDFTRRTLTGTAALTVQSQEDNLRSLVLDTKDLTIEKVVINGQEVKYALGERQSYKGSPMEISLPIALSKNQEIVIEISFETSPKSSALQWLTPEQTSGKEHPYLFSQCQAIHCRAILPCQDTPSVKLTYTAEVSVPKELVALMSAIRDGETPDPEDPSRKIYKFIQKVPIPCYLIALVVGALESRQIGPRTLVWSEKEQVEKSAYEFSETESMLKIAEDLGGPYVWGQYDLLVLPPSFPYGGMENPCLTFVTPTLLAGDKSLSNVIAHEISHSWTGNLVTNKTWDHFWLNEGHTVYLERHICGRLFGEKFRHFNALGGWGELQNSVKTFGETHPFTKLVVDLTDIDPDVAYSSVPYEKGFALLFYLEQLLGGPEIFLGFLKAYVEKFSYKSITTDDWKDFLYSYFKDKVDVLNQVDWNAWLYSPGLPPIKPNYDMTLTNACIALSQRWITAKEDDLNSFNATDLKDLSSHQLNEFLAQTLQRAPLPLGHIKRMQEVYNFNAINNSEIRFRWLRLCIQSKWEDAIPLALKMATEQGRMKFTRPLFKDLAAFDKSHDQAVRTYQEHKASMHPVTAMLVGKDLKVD
Method in brief: (§1)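 Compounds tested as racemates; IC50 obtained from Dixon plots, with substrate set at the Km of each enzyme.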

Cytosol aminopeptidase = biological target: T2, Cytosol aminopeptidase (Bos taurus, UniProt P00727); test: Inhibition of bovine lens cytosolic leucine aminopeptidase by Dixon plot analysis; design: species or system Lens of camera-type eye; method in brief: as §1
T2 sequence (P00727 whole entry): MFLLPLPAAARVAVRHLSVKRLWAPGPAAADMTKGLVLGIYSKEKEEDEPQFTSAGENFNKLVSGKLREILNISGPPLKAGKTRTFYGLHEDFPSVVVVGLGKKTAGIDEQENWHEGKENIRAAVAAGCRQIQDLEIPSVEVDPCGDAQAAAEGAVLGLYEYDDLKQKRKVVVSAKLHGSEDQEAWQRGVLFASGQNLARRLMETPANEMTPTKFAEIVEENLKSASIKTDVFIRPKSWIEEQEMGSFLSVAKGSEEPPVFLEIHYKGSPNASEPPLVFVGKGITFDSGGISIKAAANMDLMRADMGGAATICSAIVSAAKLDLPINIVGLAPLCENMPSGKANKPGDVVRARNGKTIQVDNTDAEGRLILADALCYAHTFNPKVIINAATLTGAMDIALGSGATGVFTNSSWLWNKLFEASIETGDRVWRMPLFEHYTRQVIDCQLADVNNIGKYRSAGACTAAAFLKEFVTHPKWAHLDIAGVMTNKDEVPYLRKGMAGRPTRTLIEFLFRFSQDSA

[2] = Inhibition of Aeromonas proteolytica aminopeptidase by Dixon plot analysis; design: species or system Vibrio proteolyticus; method in brief: as §1
[3] = biological target: T3, Aminopeptidase N (Sus scrofa) (UniProt P15145); test: Inhibition of porcine kidney aminopeptidase N at 2 uM after 8 hrs
T3 sequence (whole entry): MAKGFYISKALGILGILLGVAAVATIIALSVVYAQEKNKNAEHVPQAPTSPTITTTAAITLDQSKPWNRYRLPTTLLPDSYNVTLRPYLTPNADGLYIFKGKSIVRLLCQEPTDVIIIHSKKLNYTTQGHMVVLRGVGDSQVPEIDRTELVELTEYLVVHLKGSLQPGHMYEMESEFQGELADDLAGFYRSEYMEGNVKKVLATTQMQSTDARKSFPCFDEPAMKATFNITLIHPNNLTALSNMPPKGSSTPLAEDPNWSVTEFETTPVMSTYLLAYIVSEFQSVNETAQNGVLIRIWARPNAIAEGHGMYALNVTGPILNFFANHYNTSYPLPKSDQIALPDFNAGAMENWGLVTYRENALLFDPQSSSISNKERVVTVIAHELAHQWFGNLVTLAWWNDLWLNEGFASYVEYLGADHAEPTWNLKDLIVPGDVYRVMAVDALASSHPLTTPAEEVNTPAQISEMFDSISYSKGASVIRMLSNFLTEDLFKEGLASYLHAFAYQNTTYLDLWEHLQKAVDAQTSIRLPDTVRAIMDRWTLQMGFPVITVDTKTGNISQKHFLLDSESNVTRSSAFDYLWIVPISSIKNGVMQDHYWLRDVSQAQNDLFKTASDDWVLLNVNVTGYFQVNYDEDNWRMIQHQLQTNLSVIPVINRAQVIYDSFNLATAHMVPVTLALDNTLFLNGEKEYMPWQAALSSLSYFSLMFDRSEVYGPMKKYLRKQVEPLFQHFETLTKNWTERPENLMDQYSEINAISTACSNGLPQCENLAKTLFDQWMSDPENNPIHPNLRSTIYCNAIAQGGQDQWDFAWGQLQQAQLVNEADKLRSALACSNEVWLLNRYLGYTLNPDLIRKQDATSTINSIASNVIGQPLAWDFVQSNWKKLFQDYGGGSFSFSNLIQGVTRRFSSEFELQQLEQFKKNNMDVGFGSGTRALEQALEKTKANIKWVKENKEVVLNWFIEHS
Method in brief: (§2)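 Porcine kidney APN (3 milliunits, added to start the reaction) in 20 mM Tris-HCl pH 7.5 at 25 °C; substrate leucine-para-nitroanilide 0.2 mM; para-nitroaniline release followed at 405 nm for up to 10 h; inhibitor at 2 µM; velocities compared with a no-inhibitor control.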

[4] = Chemical stability of the compound; format: physicochemical
Aminopeptidase N = Aminopeptidase N (Homo sapiens, UniProt P15144); test: Inhibition of human aminopeptidase N by Dixon plot analysis
[5] = biological target: T3, Aminopeptidase N (Sus scrofa); test: Inhibition of porcine kidney aminopeptidase N at 2 uM after 1 hr; method in brief: as §2

Aminopeptidase N, sequence (P15144 whole entry): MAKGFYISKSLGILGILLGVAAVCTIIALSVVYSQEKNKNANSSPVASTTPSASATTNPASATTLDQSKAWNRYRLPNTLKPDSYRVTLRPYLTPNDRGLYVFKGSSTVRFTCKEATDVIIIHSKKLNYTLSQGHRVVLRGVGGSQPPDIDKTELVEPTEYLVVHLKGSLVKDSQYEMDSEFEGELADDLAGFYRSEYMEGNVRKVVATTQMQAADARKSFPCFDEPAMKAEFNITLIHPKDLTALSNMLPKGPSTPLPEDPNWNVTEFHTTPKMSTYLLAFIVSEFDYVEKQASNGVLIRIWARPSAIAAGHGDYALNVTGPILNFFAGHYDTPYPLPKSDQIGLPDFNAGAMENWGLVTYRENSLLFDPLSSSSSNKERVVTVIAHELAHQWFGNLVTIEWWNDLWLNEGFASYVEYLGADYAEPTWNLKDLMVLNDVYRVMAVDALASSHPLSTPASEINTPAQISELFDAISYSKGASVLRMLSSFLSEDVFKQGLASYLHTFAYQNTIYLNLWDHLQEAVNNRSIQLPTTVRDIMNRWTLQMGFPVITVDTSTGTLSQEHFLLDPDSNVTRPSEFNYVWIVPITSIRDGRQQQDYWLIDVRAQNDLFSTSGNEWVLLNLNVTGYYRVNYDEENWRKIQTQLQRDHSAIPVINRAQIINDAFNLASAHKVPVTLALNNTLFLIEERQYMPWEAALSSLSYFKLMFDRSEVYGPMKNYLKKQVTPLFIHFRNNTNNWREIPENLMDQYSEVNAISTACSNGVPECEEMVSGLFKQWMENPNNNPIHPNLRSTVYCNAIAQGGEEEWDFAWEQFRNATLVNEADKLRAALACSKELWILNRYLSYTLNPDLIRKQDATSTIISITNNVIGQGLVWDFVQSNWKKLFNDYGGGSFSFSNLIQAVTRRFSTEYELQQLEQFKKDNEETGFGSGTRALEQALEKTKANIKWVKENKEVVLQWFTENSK

Structure (SMILES)	IC50 [1] [mM]	IC50 (Cytosol aminopeptidase) [mM]	IC50 [2] [µM]	IC50 (Aminopeptidase N) [µM]	inhibition [5] [%]	inhibition [3]	Stability [4]	Ki (Aminopeptidase N) [nM]
NC1C(=O)Cc2ccccc21 (configuration not stated)	> 1	> 1	150					
Cl.NC1CCc2ccccc2CC1=O (configuration not stated)	> 1	> 1	900			60%	Stable	1000
N[C@H]1CCc2ccccc2C[C@H]1O (relative stereo)		> 1	> 1000					
NC1Cc2ccccc2CCC1=O (configuration not stated)	> 1	> 1	> 1000	> 1000				
NC1CCCCCC1=O (configuration not stated) [2-AMINOCYCLOHEPTANONE HYDROCHLORIDE]		> 0.1	350	310				

Now those with a lower IC50 [2], led by results:

IC50 [1] [mM]	IC50 (Cytosol aminopeptidase) [mM]	IC50 [2] [µM]	IC50 (Aminopeptidase N) [µM]	inhibition [5] [%]	Structure (SMILES)	inhibition [3]	Stability [4]	Ki (Aminopeptidase N) [nM]
> 1		130		60	NC1Cc2ccccc2CC1=O (configuration not stated)	inactive		
> 1	> 1	15	110		NC1CCc2ccccc2C/C1=N/O (configuration not stated)			
		0.0016			CC(C)C[C@H](NC(=O)[C@@H](O)[C@H](N)Cc1ccccc1)C(=O)O [UBENIMEX]			
